{"data": "Results from different studies", "UGT1A9": "UDP-glucuronosyltransferase 1A9 (UGT1A9, Homo sapiens, UniProt O60656)", "note": "Compare with care: the assays were run in different laboratories."}
{"SMILES": "CC(C)(O)c1cn(-c2ccc(-c3ccc(CO)c(S(C)(=O)=O)c3)cc2)c(Cc2ccccc2Cl)n1", "system": "cynomolgus monkey, plasma", "conditions": "intravenous, 0.25 mg/kg, single dose", "endpoint": "clearance", "result": "61 mL/min/kg"}
{"SMILES": "C[C@H](O)c1cc(C(=O)N[C@@H](C)Cn2ccc(-c3ccc(C#N)c(Cl)c3)n2)n[nH]1", "target or system": "UGT1A9", "assay": "enzyme activity, inhibitor", "system": "human, liver microsomes", "endpoint": "IC50", "result": "> 100 µM"}
{"SMILES": "CN(CCC(=O)O)C(=O)c1ccc2c(c1)CC[C@@H]1[C@@H]2CC[C@]2(C)C(c3cncc(F)c3)=CC[C@@H]12", "target or system": "UGT1A9", "assay": "enzyme activity, inhibitor", "endpoint": "IC50", "result": "> 30 µM"}
{"SMILES": "N#Cc1cc(NC(=O)[C@H]2c3ccccc3C(=O)N(CC(F)(F)F)[C@@H]2c2cccnc2)ccc1F", "assay": "metabolic stability", "system": "dog, liver microsomes", "endpoint": "half-life", "result": "> 4 h"}
{"SMILES": "O=C1CCCCC1=C1Sc2nc3ccc(S(=O)(=O)N4CCCC4)cc3nc2S1", "target or system": "WI-38", "assay": "cell growth or viability, MTT", "conditions": "25 µM, 24 h", "endpoint": "viability", "result": "70.8%"}
{"SMILES": "CC(C)(O)c1cn(-c2ccc(-c3cc(F)c(CO)c(S(C)(=O)=O)c3)cc2)c(C(C)(C)c2cccc(F)c2Cl)n1", "system": "male cynomolgus monkey, plasma", "conditions": "intravenous, 1 mg/kg, single dose", "endpoint": "clearance", "result": "9.4 mL/min/kg"}
{"SMILES": "N#CC(C(=O)Nc1cccc(C(F)(F)F)c1)=C1Sc2nc3ccc(S(=O)(=O)N4CCCC4)cc3nc2S1", "target or system": "WI-38", "assay": "cell growth or viability, MTT", "conditions": "3.125 µM, 24 h", "endpoint": "viability", "result": "100%"}
{"SMILES": "CC(=O)c1cc(C(=O)N[C@@H](C)Cn2ccc(-c3ccc(C#N)c(Cl)c3)n2)[nH]n1", "target or system": "UGT1A9", "assay": "enzyme activity, inhibitor", "system": "human, liver microsomes", "endpoint": "IC50", "result": "> 50 µM"}
{"SMILES": "CON=C(N)c1ccc(-c2ccc(-c3ccc(C(N)=NOC)cc3)o2)cc1", "target or system": "Cytochrome P450 1A1 (CYP1A1, Homo sapiens, UniProt P04798)", "assay": "enzyme activity, substrate", "endpoint": "Km", "result": "0.5 µM"}
